Assay results published in ChEMBL document CHEMBL5126601 (ACS Med Chem Lett, 2022).
Calls of active or inactive are those of the source. The calls are words filed in the database; no cut-off is given here.

How the values were obtained:
[1] = target: T1, Adenosine receptor A1 (Homo sapiens, UniProt P30542); assay: Binding affinity to human wild type adenosine A1 receptor expressed in Expi293F cells assessed as dissociation constant by surface plasmon resonance assay
T1 sequence (P30542 whole entry): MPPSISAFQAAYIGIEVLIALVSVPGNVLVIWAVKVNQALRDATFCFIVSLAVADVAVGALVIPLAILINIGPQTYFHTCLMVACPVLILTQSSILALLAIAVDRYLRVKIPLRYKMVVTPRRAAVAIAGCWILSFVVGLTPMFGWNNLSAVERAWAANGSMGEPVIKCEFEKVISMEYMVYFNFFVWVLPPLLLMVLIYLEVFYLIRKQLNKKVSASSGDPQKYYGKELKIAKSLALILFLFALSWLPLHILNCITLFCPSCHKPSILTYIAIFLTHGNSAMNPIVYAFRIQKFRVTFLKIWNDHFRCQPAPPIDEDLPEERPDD

[2] = target: T2, Adenosine receptor A2a (Homo sapiens, UniProt P29274); assay: Antagonist activity at human adenosine A2A receptor expressed in HEK293T cells assessed as inhibition of EC20 concentration of NECA-induced cAMP accumulation by measuring fold change in potency by GloSensor cAMP accumulation assay; format: functional, cell-based; details: filed as antagonist
[3] = target: T3, Adenosine receptor A3 (Homo sapiens, UniProt P0DMS8); assay: (§1) Binding affinity to human wild type adenosine A3 receptor expressed in Expi293F cells assessed as dissociation constant by surface plasmon resonance assay
T3 sequence (P0DMS8 whole entry): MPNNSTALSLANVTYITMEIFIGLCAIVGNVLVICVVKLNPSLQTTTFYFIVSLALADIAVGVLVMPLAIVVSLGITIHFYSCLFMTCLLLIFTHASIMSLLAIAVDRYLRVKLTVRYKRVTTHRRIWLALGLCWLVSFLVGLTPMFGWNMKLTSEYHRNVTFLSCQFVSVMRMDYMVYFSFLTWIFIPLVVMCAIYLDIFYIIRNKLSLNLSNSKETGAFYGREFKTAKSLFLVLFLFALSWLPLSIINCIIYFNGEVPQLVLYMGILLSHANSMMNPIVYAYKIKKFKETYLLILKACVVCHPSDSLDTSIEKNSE

[4] = target: T4, Adenosine receptor A2b (Homo sapiens, UniProt P29275); assay: Binding affinity to human wild type adenosine A2B receptor expressed in Expi293F cells assessed as dissociation constant by surface plasmon resonance assay
T4 sequence (P29275 whole entry): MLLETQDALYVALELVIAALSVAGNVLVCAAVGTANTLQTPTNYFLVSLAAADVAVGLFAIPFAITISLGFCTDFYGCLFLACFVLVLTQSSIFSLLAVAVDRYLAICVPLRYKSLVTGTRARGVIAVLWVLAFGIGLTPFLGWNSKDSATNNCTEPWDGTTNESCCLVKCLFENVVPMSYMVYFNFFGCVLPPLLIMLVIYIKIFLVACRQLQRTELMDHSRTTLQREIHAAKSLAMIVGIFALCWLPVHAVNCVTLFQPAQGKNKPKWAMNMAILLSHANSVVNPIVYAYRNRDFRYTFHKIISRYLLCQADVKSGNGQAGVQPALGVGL

[5] = target: T2, Adenosine receptor A2a; assay: Allosteric modulator activity at human adenosine A2A receptor expressed in HEK293T cells assessed as stimulation of NECA-induced cAMP accumulation by GloSensor cAMP accumulation assay; format: functional, cell-based; details: filed as positive allosteric modulator
How it was run: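 GloSensor cAMP accumulation in HEK293T cells transiently expressing A2A; compound tested for modulation of NECA-stimulated cAMP (EC80 and EC20 NECA), concentrations up to 30 μM. Data as % of maximum NECA response; mean ± SEM of three to four experiments in at least duplicate.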

[6] = target: T2, Adenosine receptor A2a; assay: Binding affinity to human wild type adenosine A2A receptor expressed in Expi293F cells assessed as dissociation constant by surface plasmon resonance assay
[7] = target: T2, Adenosine receptor A2a; assay: Antagonist activity at human adenosine A2A receptor expressed in HEK293T cells assessed as inhibition of EC20 concentration of NECA-induced cAMP accumulation at higher concentration by GloSensor cAMP accumulation assay; format: functional, cell-based; details: filed as antagonist
How it was run: (§2)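 HEK293T cells expressing A2A, GloSensor luciferase cAMP read-out; concentration–response curves run against EC20 NECA (3 nM). Data as % of maximum NECA response; mean ± SEM of at least three independent experiments in technical duplicate. Maximum tested concentration 0.63 mM where compound supply was limited; compounds also checked in cells lacking transfected A2A.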

[8] = target: T5, Adenosine receptor A1 (Homo sapiens) (UniProt P30542); assay: Binding affinity to human wild type adenosine A1 receptor expressed in Expi293F cells assessed as affinity off-rate by surface plasmon resonance assay
T5 sequence (whole entry): T1 sequence (P30542 whole entry)

[9] = target: T5, Adenosine receptor A1 (Homo sapiens); assay: Binding affinity to human wild type adenosine A1 receptor expressed in Expi293F cells assessed as affinity on-rate by surface plasmon resonance assay
[10] = target: T6, Adenosine receptor A3 (Homo sapiens) (UniProt P0DMS8); assay: as §1
T6 sequence (whole entry): T3 sequence (P0DMS8 whole entry)

[11] = target: Glycogen synthase kinase-3 alpha (Homo sapiens, UniProt P49840); assay: Inhibition of recombinant human GSKalpha
[12] = target: T6, Adenosine receptor A3 (Homo sapiens); assay: Binding affinity to human wild type adenosine A3 receptor expressed in Expi293F cells assessed as affinity on-rate by surface plasmon resonance assay
[13] = target: T6, Adenosine receptor A3 (Homo sapiens); assay: Binding affinity to human wild type adenosine A3 receptor expressed in Expi293F cells assessed as affinity off-rate by surface plasmon resonance assay
[14] = target: T4, Adenosine receptor A2b; assay: Binding affinity to human wild type adenosine A2B receptor expressed in Expi293F cells assessed as affinity on-rate by surface plasmon resonance assay
[15] = target: T2, Adenosine receptor A2a; assay: Antagonist activity at human adenosine A2A receptor expressed in HEK293T cells assessed as inhibition of EC20 concentration of NECA-induced cAMP accumulation at 0.63 mM by GloSensor cAMP accumulation assay; format: functional, cell-based; details: filed as antagonist; how it was run: as §2
[16] = target: T4, Adenosine receptor A2b; assay: Binding affinity to human wild type adenosine A2B receptor expressed in Expi293F cells assessed as affinity on-rate by surface plasmon resonance assay
[17] = target: T2, Adenosine receptor A2a; assay: Antagonist activity at human adenosine A2A receptor expressed in HEK293T cells assessed as inhibition of 500 nM NECA-induced cAMP accumulation by GloSensor cAMP accumulation assay; details: filed as antagonist
[18] = target: T7, Adenosine receptor A2b (Homo sapiens) (UniProt P29275); assay: Binding affinity to human wild type adenosine A2B receptor expressed in Expi293F cells assessed as affinity off-rate by surface plasmon resonance assay
T7 sequence (whole entry): T4 sequence (P29275 whole entry)

[19] = target: T4, Adenosine receptor A2b; assay: Binding affinity to human wild type adenosine A2B receptor expressed in Expi293F cells assessed as inhibition constant by surface plasmon resonance assay
[20] = tested on: HEK-293T; assay: Effect on cAMP accumulation in HEK293T cells by GloSensor cAMP accumulation assay; format: functional, cell-based; details: Homo sapiens
How it was run: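 HEK293T cells transiently expressing the A2A receptor, with a GloSensor luciferase cAMP read-out. Compound concentration series were tested against NECA at EC80 (500 nM) or EC20 (3 nM), and for agonist activity alone. Cells lacking transfected A2A served as control. Responses are expressed as a percentage of the maximum NECA response, as mean ± SEM of at least three independent experiments in technical duplicate.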

[21] = target: T2, Adenosine receptor A2a; assay: Antagonist activity at human adenosine A2A receptor expressed in HEK293T cells assessed as inhibition of EC20 concentration of NECA-induced cAMP accumulation by GloSensor cAMP accumulation assay; format: functional, cell-based; details: filed as antagonist; how it was run: as §2
[22] = target: T1, Adenosine receptor A1; assay: Binding affinity to human wild type adenosine A1 receptor expressed in Expi293F cells assessed as affinity on-rate by surface plasmon resonance assay
[23] = target: T2, Adenosine receptor A2a; assay: Binding affinity to human wild type adenosine A2A receptor expressed in Expi293F cells assessed as inhibition constant taken from literature

T2 sequence (P29274 whole entry): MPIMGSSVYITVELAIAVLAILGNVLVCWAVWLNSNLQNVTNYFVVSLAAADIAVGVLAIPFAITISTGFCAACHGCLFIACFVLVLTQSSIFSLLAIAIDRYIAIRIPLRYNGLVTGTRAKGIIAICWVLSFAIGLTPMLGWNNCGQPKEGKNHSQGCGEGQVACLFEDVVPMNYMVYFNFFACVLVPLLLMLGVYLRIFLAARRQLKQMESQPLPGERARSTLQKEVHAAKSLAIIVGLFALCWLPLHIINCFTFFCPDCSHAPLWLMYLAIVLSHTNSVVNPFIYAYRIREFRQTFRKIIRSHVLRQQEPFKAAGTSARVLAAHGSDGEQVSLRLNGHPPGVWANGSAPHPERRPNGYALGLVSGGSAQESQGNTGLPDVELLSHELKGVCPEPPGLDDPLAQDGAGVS
Sequence of Glycogen synthase kinase-3 alpha (P49840 whole entry): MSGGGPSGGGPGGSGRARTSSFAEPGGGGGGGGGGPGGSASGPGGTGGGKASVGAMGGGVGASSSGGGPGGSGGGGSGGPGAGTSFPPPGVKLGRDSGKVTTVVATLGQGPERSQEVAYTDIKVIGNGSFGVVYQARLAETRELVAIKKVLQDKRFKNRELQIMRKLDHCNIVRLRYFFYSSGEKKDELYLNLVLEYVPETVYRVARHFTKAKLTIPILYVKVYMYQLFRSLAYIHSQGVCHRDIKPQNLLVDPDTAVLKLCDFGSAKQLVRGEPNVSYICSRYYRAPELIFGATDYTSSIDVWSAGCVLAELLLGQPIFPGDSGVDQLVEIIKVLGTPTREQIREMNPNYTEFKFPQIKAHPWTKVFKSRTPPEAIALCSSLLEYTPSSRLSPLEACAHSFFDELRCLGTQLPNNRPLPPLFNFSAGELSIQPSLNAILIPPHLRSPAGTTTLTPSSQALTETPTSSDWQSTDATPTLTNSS

| SMILES | Kd [1] [µM] | Kd [3] [µM] | Kd [4] [µM] | Kd [6] [µM] | other results |
| --- | --- | --- | --- | --- | --- |
| Nc1nsc(-c2ccc(Cl)cc2)n1 | 20.7 | 36.5 | 45 | 21.8 | Activity [2]: Active; Activity [5]: Active |
| Nc1nncc(-c2ccc(Br)cc2)n1 | 1.1 |  |  | 50 | Activity [7]: Active |
| COc1cc(/C=N/Nc2ncnc3c2cnn3-c2ccccc2)ccc1O | 1.21 |  |  |  | K [8]: 0.06 s⁻¹; Activity [2]: Active; K [9]: 5.33 10^4/M/s; Activity [10]: Active; IC50 [11]: 0.1 µM; Activity [12]: Active; Activity [6]: Active |
| O=C(Nc1n[nH]c2nc(-c3ccco3)c(Br)cc12)C1CC1 | 2.12 |  |  | 0.56 | K [8]: 0.09 s⁻¹; Activity [2]: Active; K [9]: 4.25 10^4/M/s; K [13]: 0.041 s⁻¹ |
| Oc1ncnc2[nH]ncc12 [ALLOPURINOL] |  |  |  | 77 |  |
| Fc1ccc(-c2nn3ccccc3c2-c2ccncc2)cc1 [GW434756X] | 0.00605 | 0.74 | 0.28 | 8.9 | ka [14]: 1.52 10^5/M/s; Activity [15]: Active; K [8]: 0.01 s⁻¹; ka [16]: 1.52 10^5/M/s; K [9]: 1.63 10^6/M/s; K [13]: 0.041 s⁻¹; Activity [17]: Active |
| CS(=O)(=O)c1ccc(C(=O)Nc2cccc(Cl)c2)cc1 | 7.6 | 18 | 19.3 | 13.5 | Activity [7]: Active |
| Nc1nc(N)c2nccnc2n1 |  |  |  | 9.6 |  |
| CC(C)NC(=O)c1cc(-c2ccccc2)[nH]n1 | 70 | 80 | 196 | 49 | Activity [7]: Active |
| N#Cc1c(N)nc(SCc2ncc[nH]2)c(C#N)c1-c1ccc(O)cc1 |  |  | 0.0782 |  | ka [16]: 1.1 10^5/M/s; K [18]: 0.0086 s⁻¹; Ki [19]: 0.012 µM |
| O=C1NC(=O)C(c2cccc(Cl)c2)=C1Nc1ccc(O)c(Cl)c1 | 2.21 |  |  | 0.11 | K [8]: 0.27 s⁻¹; Activity [2]: Active; K [9]: 1.21 10^5/M/s; Activity [17]: Active |
| Cn1c(=O)[nH]c2ccccc2c1=O | 34.3 | 18.9 | 148 | 28.8 |  |
| NC(=O)c1ncoc1-c1ccccc1 |  |  |  | 31.8 |  |
| CCNC(=O)[C@H]1O[C@@H](n2cnc3c(N)ncnc32)[C@H](O)[C@@H]1O |  |  |  |  | Activity [20]: Active |
| Nc1ccc2nnc(-c3ccccc3)n2n1 | 22.9 | 160 | 120 | 1.11 | Activity [21]: Active |
| Nc1nsc(-c2ccccc2)n1 | 122 | 102 | 108 | 139 |  |
| CC(C)n1ncc2cc(C(=O)NCc3ccco3)cnc21 | 27 | 400 | 80 | 210 |  |
| Nc1nc(N)nc(-c2ccccc2)n1 [BENZOGUANAMINE] | 2.21 | 104 | 107 | 1.5 | Activity [21]: Active |
| O=c1cc(NCc2ccccc2)nc2ccccn12 | 154 | 200 | 199 | 131 |  |
| O=C(NCc1ccccc1)c1ccc2nonc2c1 | 92 | 180 | 22 | 100 |  |
| Nc1nc(-c2ccccc2)ns1 | 51.7 | 50.7 | 60.7 | 130 |  |
| O=C(Nc1ccccc1)Nc1ccccn1 | 41 | 52 | 43.3 | 50.9 |  |
| O[C@H]1CC[C@H](Nc2nc(-c3ccccc3)nc3[nH]ccc23)CC1 | 0.00546 |  |  |  | K [8]: 0.0034 s⁻¹; K [9]: 6.27 10^5/M/s; ka [22]: 6.27 10^5/M/s |
| Cc1nn(-c2ccccc2)nc1C(N)=O | 78 | 101 | 140 | 410 |  |
| Nc1nc(Nc2ccccc2)nc2c1ncn2[C@@H]1O[C@H](CO)[C@@H](O)[C@H]1O |  |  |  | 0.0091 | Ki [23]: 0.076 µM |
